Sequences and labels used below:
B1: EVH1 domain of PPP4R3A (amino acids 2-117) (domain or fragment, human, UniProt Q6IN85 2-117, looked up)
chain: TDTRRRVKVYTLNEDRQWDDRGTGHVSSGYVERLKGMSLLVRAESDGSLLLESKINPNTAYQKQQDTLIVWSEAENYDLALSFQEKAGCDEIWEKICQVQGKDPSVDITQDLVDES

One assay addresses T1, PPP4R3A EVH1 domain (Homo sapiens, UniProt Q6IN85).
T1 sequence (Q6IN85 2-117): B1 chain
Put plainly: ITC of peptides with the EVH1 domain from PPP4R3A. The format is binding. The essentials: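 Peptide in syringe, titrated at 25 °C into cell holding EVH1 domain: one 0.4 μl injection, then 19 × 2 μl at 150 s spacing, stirring 750 rpm. Peptide-into-buffer controls run. Heats normalised per mole injectant, fitted to single-site model.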

For assay [1], the target named is B1. Put plainly: ITC.
Assay [2] concerns the target T2, CDC25A full length, recombinant (human, UniProt P30304 1-524).
T2 sequence (looked up): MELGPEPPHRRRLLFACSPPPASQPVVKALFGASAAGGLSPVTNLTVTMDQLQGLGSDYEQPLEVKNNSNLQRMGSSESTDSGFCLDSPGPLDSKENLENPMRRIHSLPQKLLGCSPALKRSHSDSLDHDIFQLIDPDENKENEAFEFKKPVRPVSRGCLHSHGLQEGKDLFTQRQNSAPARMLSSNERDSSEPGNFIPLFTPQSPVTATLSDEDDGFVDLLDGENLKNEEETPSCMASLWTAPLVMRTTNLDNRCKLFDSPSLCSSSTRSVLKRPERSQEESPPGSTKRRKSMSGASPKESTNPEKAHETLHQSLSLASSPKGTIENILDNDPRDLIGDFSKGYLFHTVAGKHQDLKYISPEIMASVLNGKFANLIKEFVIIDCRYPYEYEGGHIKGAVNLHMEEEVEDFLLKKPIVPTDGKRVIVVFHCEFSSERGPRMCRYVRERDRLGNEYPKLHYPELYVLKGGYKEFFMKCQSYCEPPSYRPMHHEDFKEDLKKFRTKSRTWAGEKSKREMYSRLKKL
Put plainly: ITC.

A further assay has as its target T3, GST-WAPL 375-625 (human, UniProt Q7Z5K2 375-625).
T3 sequence (looked up): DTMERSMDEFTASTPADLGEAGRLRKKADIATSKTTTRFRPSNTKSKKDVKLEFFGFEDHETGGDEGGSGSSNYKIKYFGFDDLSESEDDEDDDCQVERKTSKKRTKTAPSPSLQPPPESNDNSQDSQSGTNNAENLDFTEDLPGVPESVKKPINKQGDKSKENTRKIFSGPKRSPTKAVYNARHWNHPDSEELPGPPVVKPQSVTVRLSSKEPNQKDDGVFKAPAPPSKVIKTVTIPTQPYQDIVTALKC
Put plainly: ITC.

Ends that are not written are not given here.

Take DPDTEAMPPPPPKRPHPL [MCE1-L(-1)A]: on PPP4R3A EVH1 domain, the affinity, expressed as Kd, was 3.78 µM.
Still for that read-out and setting: in the case of DPDTELAPPPPPKRPHPL [MCE1-M1A] it was 85.6 µM; in that of DPDTELMPAPPPKRPHPL [MCE1-P3A], 7.58 µM; in that of DPDTELMPPAPPKRPHPL [MCE1-P4A], 119 µM.
DPDTELMPPPAPKRPHPL [MCE1-P5A] showed a Kd at PPP4R3A EVH1 domain of 1.49 µM.
On PPP4R3A EVH1 domain, DPDTELMPPPPAKRPHPL [MCE1-P6A] had a Kd of 1.4 µM.
Take PFTFKVAAPPPS [model peptide P4: Ala]: in assay [1], the Kd was 53 µM.
With B1, the binding result (in assay [2]; with GST-WAPL 375-625) was “binds” each time.
For DPDTELMAPPPPKRPHPL [MCE1 peptide MCE1-P2A], binding in assay [1] was characterised by a dissociation constant (Kd) of 7.93 µM.
On the same count and under the same terms, in the case of PFTAKVPAPPPS [model peptide P1: Ala] it was 53 µM; in that of DPDTELMPPPPPKRPHPL [MCE1 MxPP motif peptide], 0.98 µM.
